# Test results taken from ChEMBL document CHEMBL1129492, “Structure-activity relationships among 2-substituted 5,6-dichloro-, 4,6-dichloro-, and 4,5-dichloro-1-[(2-hydroxyethoxy) methyl]- and -1-[(1,3-dihydroxy-2-propoxy) methyl]benzimidazoles” (J Med Chem, 1996).
# Test system: KB
# Experiment: Inhibitory activity of compound against KB cell growth [>-indicates IC50/IC90 was not reached at the noted (highest) concentration tested]
# Assay type: functional, cell-based
# Conditions: Homo sapiens
# Procedure, shortened: (§1)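 KB cells plated at 3000-5000 cells/well and held overnight at 37 °C. Compound added in quadruplicate at six to eight concentrations, then 48 h at 37 °C in CO₂ (about two population doublings). Cells fixed with 95% ethanol, stained with 0.1% crystal violet, dye eluted with acidified ethanol and read at 570 nm. IC50 from regression.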
row,SMILES,IC50
1,OCC(CO)OCn1c(Cl)nc2cc(Cl)c(Cl)cc21,> 100 µM
2,OCC(CO)OCn1c(Br)nc2c(Cl)cc(Cl)cc21,> 100 µM
3,Nc1nc2cc(Cl)c(Cl)cc2n1COC(CO)CO,> 100 µM
4,OCC(CO)OCn1c(Br)nc2cc(Cl)c(Cl)cc21,> 100 µM
5,CN(C)c1nc2c(Cl)c(Cl)ccc2n1COC(CO)CO,> 100 µM
6,CN(C)c1nc2c(Cl)cc(Cl)cc2n1COC(CO)CO,> 100 µM
7,OCC(CO)OCn1cnc2cc(Cl)c(Cl)cc21,> 100 µM
8,OCC(CO)OCn1c(Cl)nc2c(Cl)c(Cl)ccc21,> 100 µM
9,OCC(CO)OCn1c(S)nc2c(Cl)cc(Cl)cc21,> 100 µM
10,OCC(CO)OCn1c(SCc2ccccc2)nc2c(Cl)c(Cl)ccc21,60 µM
11,OCC(CO)OCn1cnc2c(Cl)c(Cl)ccc21,> 100 µM
12,Nc1nc2c(Cl)c(Cl)ccc2n1COC(CO)CO,> 100 µM
13,OCC(CO)OCn1c(S)nc2c(Cl)c(Cl)ccc21,> 100 µM
14,CN(C)c1nc2cc(Cl)c(Cl)cc2n1COC(CO)CO,> 100 µM
15,CNc1nc2c(Cl)c(Cl)ccc2n1COC(CO)CO,> 100 µM
16,OCC(CO)OCn1c(S)nc2cc(Cl)c(Cl)cc21,> 100 µM
17,OCC(CO)OCn1c(Br)nc2c(Cl)c(Cl)ccc21,> 100 µM
18,CNc1nc2cc(Cl)c(Cl)cc2n1COC(CO)CO,> 100 µM
19,OCC(CO)OCn1c(SCc2ccccc2)nc2cc(Cl)c(Cl)cc21,> 100 µM
20,Nc1nc2c(ncn2COC(CO)CO)c(=O)[nH]1 [GANCICLOVIR],> 100 µM

# Test system: Human betaherpesvirus 5
# Experiment: Antiviral activity of compound against HCM virus in yield reduction experiments
# Assay type: functional
# Conditions: not given
# Procedure, shortened: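 HFF cells infected with HCMV (Towne) at moi 0.5-1 PFU/cell, then given compound serially diluted 1:3 (100 to 0.14 µM) in duplicate. After 7 days at 37 °C, one freeze-thaw cycle. Progeny virus was titered by 1:3 serial dilution on fresh HFF monolayers with plaque counting. IC90 reported.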
row,SMILES,IC90
1,OCC(CO)OCn1c(Br)nc2c(Cl)cc(Cl)cc21,50 µM
2,OCC(CO)OCn1c(Br)nc2cc(Cl)c(Cl)cc21,25 µM
3,Nc1nc2c(ncn2COC(CO)CO)c(=O)[nH]1 [GANCICLOVIR],1.6 µM

# Test system: KB
# Experiment: Inhibitory activity of compound against KB cell growth
# Assay type: functional, cell-based
# Conditions: Homo sapiens
# Procedure, shortened: as §1
row,SMILES,IC50
1,Nc1nc2cc(Cl)c(Cl)cc2n1COCCO,> 100 µM
2,CNc1nc2cc(Cl)c(Cl)cc2n1COCCO,> 100 µM
3,Nc1nc2c(Cl)c(Cl)ccc2n1COCCO,> 100 µM

# Test system: HFF
# Experiment: Visual cytotoxicity of compound on HFF cells at time of HCMV plaque enumeration
# Assay type: functional, cell-based
# Conditions: Homo sapiens
# Procedure, shortened: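 Stationary, uninfected HFF cells in the HCMV plaque assay were scored microscopically for cytotoxicity when plaques were enumerated, after 7 days at 37 °C.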
row,SMILES,IC50
1,OCC(CO)OCn1c(Cl)nc2cc(Cl)c(Cl)cc21,> 100 µM
2,Nc1nc2cc(Cl)c(Cl)cc2n1COCCO,> 100 µM
3,CNc1nc2cc(Cl)c(Cl)cc2n1COCCO,> 100 µM
4,Nc1nc2c(Cl)c(Cl)ccc2n1COCCO,> 100 µM
5,OCC(CO)OCn1c(Br)nc2c(Cl)cc(Cl)cc21,161 µM
6,Nc1nc2cc(Cl)c(Cl)cc2n1COC(CO)CO,> 100 µM
7,OCC(CO)OCn1c(Br)nc2cc(Cl)c(Cl)cc21,> 100 µM
8,CN(C)c1nc2c(Cl)c(Cl)ccc2n1COC(CO)CO,> 100 µM
9,CN(C)c1nc2c(Cl)cc(Cl)cc2n1COC(CO)CO,> 100 µM
10,OCC(CO)OCn1cnc2cc(Cl)c(Cl)cc21,> 100 µM
11,OCC(CO)OCn1c(Cl)nc2c(Cl)c(Cl)ccc21,> 100 µM
12,OCC(CO)OCn1c(S)nc2c(Cl)cc(Cl)cc21,> 100 µM
13,OCC(CO)OCn1c(SCc2ccccc2)nc2c(Cl)c(Cl)ccc21,32 µM
14,OCC(CO)OCn1cnc2c(Cl)c(Cl)ccc21,> 100 µM
15,Nc1nc2c(Cl)c(Cl)ccc2n1COC(CO)CO,> 100 µM
16,OCC(CO)OCn1c(S)nc2c(Cl)c(Cl)ccc21,> 100 µM
17,CN(C)c1nc2cc(Cl)c(Cl)cc2n1COC(CO)CO,> 100 µM
18,CNc1nc2c(Cl)c(Cl)ccc2n1COC(CO)CO,> 100 µM
19,OCC(CO)OCn1c(S)nc2cc(Cl)c(Cl)cc21,> 100 µM
20,OCC(CO)OCn1c(Br)nc2c(Cl)c(Cl)ccc21,> 100 µM
21,CNc1nc2cc(Cl)c(Cl)cc2n1COC(CO)CO,> 100 µM
22,OCC(CO)OCn1c(SCc2ccccc2)nc2cc(Cl)c(Cl)cc21,> 100 µM
23,Nc1nc2c(ncn2COC(CO)CO)c(=O)[nH]1 [GANCICLOVIR],> 100 µM

# Test system: Human alphaherpesvirus 1
# Experiment: Antiviral activity against herpes simplex virus type 1 (HSV-1) in an ELISA assay
# Assay type: functional, organism-based
# Conditions: not given
# Procedure, shortened: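 BSC-1 cells (10 000/well, MEM(E) + 10% calf serum) incubated overnight at 37 °C, then given drug in quadruplicate with HSV-1 at 100 PFU/well. After 3 days at 37 °C, plates were blocked and probed with HRP-conjugated rabbit anti-HSV-1 antibody and developed with tetramethylbenzidine. Absorbance was read at 450 and 570 nm. Percent reduction was taken versus virus without drug.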
row,SMILES,IC50
1,OCC(CO)OCn1c(Cl)nc2cc(Cl)c(Cl)cc21,> 100 µM
2,Nc1nc2cc(Cl)c(Cl)cc2n1COCCO,> 100 µM
3,CNc1nc2cc(Cl)c(Cl)cc2n1COCCO,> 100 µM
4,Nc1nc2c(Cl)c(Cl)ccc2n1COCCO,> 100 µM
5,Nc1nc2cc(Cl)c(Cl)cc2n1COC(CO)CO,> 100 µM
6,OCC(CO)OCn1c(Br)nc2cc(Cl)c(Cl)cc21,100 µM
7,CN(C)c1nc2c(Cl)c(Cl)ccc2n1COC(CO)CO,> 100 µM
8,CN(C)c1nc2c(Cl)cc(Cl)cc2n1COC(CO)CO,> 100 µM
9,OCC(CO)OCn1cnc2cc(Cl)c(Cl)cc21,> 100 µM
10,OCC(CO)OCn1c(Cl)nc2c(Cl)c(Cl)ccc21,100 µM
11,OCC(CO)OCn1c(S)nc2c(Cl)cc(Cl)cc21,> 100 µM
12,OCC(CO)OCn1c(SCc2ccccc2)nc2c(Cl)c(Cl)ccc21,55 µM
13,OCC(CO)OCn1cnc2c(Cl)c(Cl)ccc21,> 100 µM
14,Nc1nc2c(Cl)c(Cl)ccc2n1COC(CO)CO,> 100 µM
15,OCC(CO)OCn1c(S)nc2c(Cl)c(Cl)ccc21,> 100 µM
16,CN(C)c1nc2cc(Cl)c(Cl)cc2n1COC(CO)CO,> 100 µM
17,CNc1nc2c(Cl)c(Cl)ccc2n1COC(CO)CO,> 100 µM
18,OCC(CO)OCn1c(S)nc2cc(Cl)c(Cl)cc21,55 µM
19,OCC(CO)OCn1c(Br)nc2c(Cl)c(Cl)ccc21,> 100 µM
20,CNc1nc2cc(Cl)c(Cl)cc2n1COC(CO)CO,> 100 µM
21,OCC(CO)OCn1c(SCc2ccccc2)nc2cc(Cl)c(Cl)cc21,> 100 µM

# Test system: Human betaherpesvirus 5
# Experiment: Antiviral activity against human cytomegalovirus (HCM virus) in plaque assay
# Assay type: functional, organism-based
# Conditions: not given
# Procedure, shortened: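 HCMV Towne strain (plaque-purified P_O) at ca. 100 PFU/cm² on HFF cell sheets. After adsorption, compound in growth medium was added to duplicate wells at four to eight concentrations. Incubated 7 days at 37 °C, then crystal violet staining and microscopic plaque counts. Percent plaque reduction versus no drug; IC50 from regression lines.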
row,SMILES,IC50
1,OCC(CO)OCn1c(Cl)nc2cc(Cl)c(Cl)cc21,> 100 µM
2,Nc1nc2cc(Cl)c(Cl)cc2n1COCCO,> 100 µM
3,CNc1nc2cc(Cl)c(Cl)cc2n1COCCO,> 100 µM
4,Nc1nc2c(Cl)c(Cl)ccc2n1COCCO,> 100 µM
5,OCC(CO)OCn1c(Br)nc2c(Cl)cc(Cl)cc21,136 µM
6,Nc1nc2cc(Cl)c(Cl)cc2n1COC(CO)CO,> 100 µM
7,OCC(CO)OCn1c(Br)nc2cc(Cl)c(Cl)cc21,> 100 µM
8,CN(C)c1nc2c(Cl)c(Cl)ccc2n1COC(CO)CO,> 100 µM
9,CN(C)c1nc2c(Cl)cc(Cl)cc2n1COC(CO)CO,> 100 µM
10,OCC(CO)OCn1cnc2cc(Cl)c(Cl)cc21,> 100 µM
11,OCC(CO)OCn1c(Cl)nc2c(Cl)c(Cl)ccc21,> 100 µM
12,OCC(CO)OCn1c(S)nc2c(Cl)cc(Cl)cc21,> 100 µM
13,OCC(CO)OCn1c(SCc2ccccc2)nc2c(Cl)c(Cl)ccc21,35 µM
14,OCC(CO)OCn1cnc2c(Cl)c(Cl)ccc21,> 100 µM
15,Nc1nc2c(Cl)c(Cl)ccc2n1COC(CO)CO,> 100 µM
16,OCC(CO)OCn1c(S)nc2c(Cl)c(Cl)ccc21,> 100 µM
17,CN(C)c1nc2cc(Cl)c(Cl)cc2n1COC(CO)CO,> 100 µM
18,CNc1nc2c(Cl)c(Cl)ccc2n1COC(CO)CO,> 100 µM
19,OCC(CO)OCn1c(S)nc2cc(Cl)c(Cl)cc21,> 100 µM
20,OCC(CO)OCn1c(Br)nc2c(Cl)c(Cl)ccc21,> 100 µM
21,CNc1nc2cc(Cl)c(Cl)cc2n1COC(CO)CO,> 100 µM
22,OCC(CO)OCn1c(SCc2ccccc2)nc2cc(Cl)c(Cl)cc21,> 100 µM
